Measurements taken from ChEMBL document CHEMBL4219166, “Evaluation of analogues of furan-amidines as inhibitors of NQO2” (Bioorg Med Chem Lett, 2018).
The source made the active and inactive calls. No cut-off for these calls is given here.

Experiments:
[1] = molecular target: T1, Ribosyldihydronicotinamide dehydrogenase [quinone] (Homo sapiens) (UniProt P16083); assay: Inhibition of recombinant human NQO2 assessed as change in rate of decolouration of DCPIP at 10 uM measured over 1 min by spectrophotometric method
T1 sequence (whole entry): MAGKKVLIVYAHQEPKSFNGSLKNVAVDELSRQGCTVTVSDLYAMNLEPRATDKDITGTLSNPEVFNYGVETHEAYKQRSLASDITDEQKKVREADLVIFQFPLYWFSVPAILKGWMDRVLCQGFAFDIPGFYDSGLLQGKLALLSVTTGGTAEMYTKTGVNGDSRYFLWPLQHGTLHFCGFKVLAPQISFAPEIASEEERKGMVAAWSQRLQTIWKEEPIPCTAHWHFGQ
Procedure, shortened: (§1)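 The NQO2 enzymatic activity was followed spectrophotometrically as the decolouration of the blue redox dye 2,6-dichlorophenolindophenol (DCPIP) at pH 7.4.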

[2] = molecular target: T2, Ribosyldihydronicotinamide dehydrogenase [quinone] (Homo sapiens, UniProt P16083); assay: Inhibition of recombinant human NQO2 assessed as change in rate of decolouration of DCPIP measured over 1 min by spectrophotometric method; procedure, shortened: as §1
T2 sequence (P16083 whole entry): T1 sequence (whole entry)

[3] = system: Plasmodium falciparum; assay: Antimalarial activity against Plasmodium falciparum 3D7 asexual cultures grown under 5% haematocrit assessed as decrease in parasite DNA level by flow cytometry; format: functional, organism-based

## COC(=N)c1ccc(-c2ccc(-c3ccccc3)o2)cc1
[1]
  inhibition: inactive

## N=C(N)c1ccc(-c2ccc(-c3ccccc3)s2)cc1
[2]
  IC50: 773 nM
[3]
  IC50: 18900 nM

## N=C(N)c1ccc(-c2nc(-c3ccccc3)c[nH]2)cc1
[2]
  IC50: 1110 nM
[3]
  IC50: 5300 nM

## CC(=N)Nc1ccc(-c2ccc(-c3ccccc3)s2)cc1
[3]
  IC50: 970 nM
[1]
  inhibition: inactive

## N=C(N)c1ccc(-c2ccc(-c3ccccc3)o2)cc1
[3]
  IC50: 1500 nM

## Cn1cc(-c2ccccc2)nc1-c1ccc(C(=N)N)cc1
[1]
  inhibition: inactive

## CC(=N)Nc1ccc(-c2ccc(-c3ccccc3)o2)cc1
[3]
  IC50: 770 nM
[1]
  inhibition: inactive

## CC(=O)Nc1ccc(-c2ccc(-c3ccccc3)o2)cc1
[1]
  inhibition: inactive

## Cc1oc(-c2ccc(C(=N)N)cc2)cc1-c1ccccc1
[1]
  inhibition: inactive

## N=C(N)c1ccc(-c2ccc(-c3ccc(C(=N)N)cc3)o2)cc1 [FURAMIDINE]
[3]
  IC50: 0.5 nM

## CC(=O)Nc1cccc(-c2ccc(-c3ccccc3)s2)c1
[2]
  IC50: 2000 nM

## CC(=O)Nc1cccc(-c2ccc(-c3ccccc3)o2)c1
[2]
  IC50: 1140 nM

## N=C(NO)c1ccc(-c2ccc(-c3ccccc3)o2)cc1
[1]
  inhibition: inactive
